From ChEMBL document CHEMBL2150918, “Discovery of new scaffolds for rational design of HCV NS5B polymerase inhibitors” (Eur J Med Chem, 2012) come the findings set out here.

Active and inactive are the calls of the source. The calls are words filed in the database; no cut-off is given here.

For series [1], the system named is Hepatitis C virus. The experiment in a line: Ratio of IC50 for recombinant HCV1b NS5B Cdelta21 RNA dependent RNA polymerase M414T mutant PP1 binding site to IC50 for wild type recombinant C terminal His6-tagged HCV1b NS5B Cdelta21 RNA dependent RNA polymerase. Also noted: species or system Hepatitis C virus subtype 1b.
In series [2] the test system is Hepatitis C virus. Nature of the series: Inhibition of wild type recombinant C terminal His6-tagged HCV1b NS5B Cdelta21 RNA dependent RNA polymerase activity expressed in Escherichia coli JM109 (DE3) using poly rA/U12 template primer by liquid scintillation counting. Further details: species or system Hepatitis C virus subtype 1b. As to conditions: JM 109. The gist of the method: (§1)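 Radiometric RdRp assay with His6-tagged NS5BCΔ21 (wild type or P495L, M423T, M414T mutants) purified from E. coli JM109(DE3) by Ni-NTA. Template-primer poly rA/U12. Compounds diluted serially in DMSO. Started with 1.0 mM MnCl2, stopped with ice-cold 10% TCA plus 0.5 mM pyrophosphate. Incorporated UTP TCA-precipitated on GF-B filters and scintillation counted. Activity set relative to DMSO control. IC50 from nonlinear fit of 8–12 concentrations, duplicate, two independent experiments.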

The test system of series [3] is Hepatitis C virus. The experiment in a line: Ratio of IC50 for recombinant HCV1b NS5B Cdelta21 RNA dependent RNA polymerase P495L mutant TP1 binding site to IC50 for wild type recombinant C terminal His6-tagged HCV1b NS5B Cdelta21 RNA dependent RNA polymerase. Also noted: species or system Hepatitis C virus subtype 1b.
Series [4] has as its system BHK. Nature of the series: Inhibition of intracellular HCV NS5B RNA dependent RNA polymerase activity expressed in BHK cells at 100 uM after 42 hrs by renilla luciferase reporter gene assay. It is filed as cell-based. As to conditions: Hepacivirus hominis. Summed up:
(§2)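 BHK-NS5B-FRLuc reporter cells (DMEM, 10% heat-inactivated FBS, G418 1 mg/mL, blasticidin 10 µg/mL, 37°C, 5% CO2) treated with 100 µM compound or matching 1% DMSO for 42 hr. Lysates read by dual luciferase. Viability taken as firefly signal versus DMSO. Polymerase inhibition taken as percent reduction of Renilla/firefly ratio versus DMSO. At least three independent experiments in duplicate.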
(In a reporter assay the amount or activity of a reporter protein is the signal.)

Series [5] concerns Hepatitis C virus. Nature of the series: Ratio of IC50 for recombinant HCV1b NS5B Cdelta21 RNA dependent RNA polymerase M423T mutant TP2 binding site to IC50 for wild type recombinant C terminal His6-tagged HCV1b NS5B Cdelta21 RNA dependent RNA polymerase. Also noted: species or system Hepatitis C virus subtype 1b.
The subject of series [6] is Hepatitis C virus. Nature of the series: Inhibition of recombinant HCV1b NS5B Cdelta21 RNA dependent RNA polymerase P495L mutant TP1 binding site using poly rA/U12 template primer by liquid scintillation counting. Also noted: species or system Hepatitis C virus subtype 1b. Summed up:
as §1

The test system of series [7] is Hepatitis C virus. The experiment in a line: Inhibition of recombinant HCV1b NS5B Cdelta21 RNA dependent RNA polymerase M423T mutant TP2 binding site using poly rA/U12 template primer by liquid scintillation counting. Further details: species or system Hepatitis C virus subtype 1b. The gist of the method:
as §1

Series [8] deals with Hepatitis C virus. The experiment in a line: Inhibition of recombinant HCV1b NS5B Cdelta21 RNA dependent RNA polymerase M414T mutant PP1 binding site using poly rA/U12 template primer by liquid scintillation counting. Further details: species or system Hepatitis C virus subtype 1b. The gist of the method:
as §1

Series [9] is described as follows: Cytotoxicity against BHK cells assessed as cell viability by firefly luciferase reporter gene assay. In kind it is cell-based, Mesocricetus auratus. As to conditions: hamster. Summed up:
as §2

The subject of series [10] is Hepatitis C virus. The experiment in a line: Inhibition of wild type recombinant C terminal His6-tagged HCV1b NS5B Cdelta21 RNA dependent RNA polymerase activity expressed in Escherichia coli JM109 (DE3) at 100 uM using poly rA/U12 template primer by liquid scintillation counting. Also noted: species or system Hepatitis C virus subtype 1b. Summed up: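 Radiometric RdRp assay with wild-type NS5BCΔ21 (genotype 1b), C-terminal His6, Ni-NTA purified from E. coli JM109(DE3); poly rA/U12 template-primer. Compounds from 10 mM DMSO stocks, single-point at 100 µM. Started with 1.0 mM MnCl2, stopped with ice-cold 10% TCA/0.5 mM pyrophosphate. Incorporated radioactive UTP TCA-precipitated on GF-B filters, scintillation-counted; activity relative to DMSO control set at 100%.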

`C/C(=N\Nc1ncnc2ccccc12)C(=O)O`: the “Ratio IC50” value in series [1] is listed as “<=1.4”; in series [3], “<=1.4”; in series [5], 7.9. Besides, the IC50 in series [2] was determined as 16 µM; in [6], 14.2 µM; in series [7], 127 µM; in [8], 22.9 µM. In series [4], this molecule displayed an inhibition of 62.4%. In [9], the CC50 was more than 100 µM. For the same molecule, the inhibition at 100 µM in [10] is not below 50%.

For `COc1cc(/C=N/Nc2ccccc2C(=O)O)cc(Br)c1O`, the “Ratio IC50” value is “<=1.4” in series [1], “<=1.4” in series [3] and 8.5 in series [5]. In addition, the IC50 turned out to be 20.3 µM in series [2], 19.2 µM in series [6], 172 µM in series [7] and 23.7 µM in series [8]. In series [4], the inhibition stood at 57.8%. For the same molecule, in [9], the CC50 is more than 100 µM. Further, in series [10], the inhibition at 100 µM is not below 50%.

As to `COc1cc(O)c2c(c1)oc(=O)c1c3cc(O)c(O)cc3oc21` [WEDELOLACTONE], the IC50 in series [2] amounted to 34 µM.

On to `CC1CS(=O)(=O)N(c2ccc(S(=O)(=O)Nc3cccc4cccnc34)cc2)C1=O` (stereo unspecified), for which the “Ratio IC50” value is reported as “<=1.4” in series [1], “<=1.4” in series [3] and more than 4.5 in series [5]. Also, the concentration for half-maximal inhibition (IC50) in series [2] is 36.7 µM; in series [6], 43 µM; in series [7], more than 250 µM; in series [8] it was 36.1 µM. The same molecule gave an inhibition in series [4] of 40.5%. For the same molecule, the CC50 in series [9] is more than 100 µM. Also, in [10], the inhibition at 100 µM was not below 50%.

For the molecule `O=C(CCS(=O)(=O)c1ccccc1)N1CCN(C(=O)CCS(=O)(=O)c2ccccc2)CC1`, the “Ratio IC50” value in series [1] was “<=1.4”; in [3] it was “<=1.4”; in [5], more than 4.5. In addition, the IC50 is 33.1 µM in series [2], 33.5 µM in [6], more than 250 µM in series [7] and 37.8 µM in series [8]. In [4], this molecule displayed an inhibition of 42.1%. Moreover, the CC50 in series [9] was more than 100 µM. Also, in series [10], the inhibition at 100 µM was not below 50%.

As for `O=C(O)c1ccc(Nc2nnc(-c3ccccc3)c(=O)[nH]2)cc1O`, the “Ratio IC50” value in [1] is “<=1.4”; in series [3] it was “<=1.4”; in series [5] it was more than 4.5. In addition, the IC50 in series [2] was 46.2 µM; in series [6], 40.6 µM; in series [7], more than 250 µM; in series [8] it was 52.1 µM. In series [4], this molecule showed an inhibition of 45.1%. Moreover, in series [9], the 50% cytotoxic concentration (CC50) was more than 100 µM. Besides, the inhibition at 100 µM in series [10] was not below 50%.

As for `CCOC(=O)/C(C#N)=C\c1cn(CCC(=O)O)nc1-c1ccc(F)cc1`, the “Ratio IC50” value is “<=1.4” in [1], “<=1.4” in series [3] and more than 4.5 in series [5]. For the same molecule, the IC50 in [2] is 33 µM; in series [6] it was 34.3 µM; in series [7], more than 250 µM; in [8], 28.6 µM. Also, the inhibition in series [4] worked out at 44.2%. Further, the CC50 in series [9] was more than 100 µM. In addition, in series [10], the inhibition at 100 µM was not below 50%.

With `Cn1cc(C(=O)N2CCN(C(=O)c3ccc(F)cc3F)CC2)c2nn(-c3ccccc3)c(=O)c-2c1`, the “Ratio IC50” value in [1] is reported as “<=1.4”; in series [3], “<=1.4”; in series [5], more than 4.5. Further, the IC50 is 39.5 µM in [2], 41 µM in series [6], more than 250 µM in series [7] and 44.8 µM in series [8]. In series [4], this molecule came in with an inhibition of 43.3%. Further, the CC50 in series [9] is more than 100 µM. Also, the inhibition at 100 µM in [10] was not below 50%.

Turning to `Cc1cc(O)c(C(c2ccc(Cl)c(Cl)c2)c2c(O)cc(C)oc2=O)c(=O)o1`, the “Ratio IC50” value in [1] is “<=1.4”; in [3] it was “<=1.4”; in [5], more than 4.5. In addition, the IC50 in [2] was 56.8 µM; in [6], 63.8 µM; in series [7], more than 250 µM; in [8] it was 62.4 µM. In addition, the inhibition entry in series [4] was “inactive”. Further, the CC50 in series [9] was more than 100 µM. Also, the inhibition at 100 µM in [10] was not below 50%.

Usually IC50 stands for the midpoint of a concentration-inhibition curve. For orientation: inhibition means the share of the control response that was lost under treatment. Broadly, the CC50 is the concentration giving 50% cytotoxicity.
